TbMetRS inhib = Trypanosoma brucei MetRS inhibition; purified T. brucei MetRS, ATP depletion, Kinase-Glo luminescence; inhibition, % at 11.9 µM; hit rate 0.4% among 360,000; AID 624268;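 active means inhibition above a per-plate cutoff of the control wells' mean inhibition plus 3 SD, cut at about 5.5% in these data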;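 further: 0% = DMSO wells median and 100% = median of wells with control inhibitor compound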
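Dosing: 11.9 µM single point; system: parasite MetRS enzyme; technique: luminescence of leftover ATP; times: 15 min enzyme-compound preincubation, 2 h reaction, 10 min detection, 25 °C; replicates: each compound tested once; read-out basis: percent inhibition relative to median high and low control wells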
PLCb3 inh = blocks human PLC-beta3 enzyme activity; inhibition, % at 12.2 µM; Purified PLC-beta3, fluorogenic substrate, fluorescence; Q01970; hit rate 0.18% among 370,000; in the data active means inhibition above about 11%;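 further: 0% = median of compound wells on plate and 100% = full blocker control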
ADAM17 inh = ADAM17 inhibition, QFRET primary screen; recombinant ADAM17, EDANS/DABCYL FRET peptide cleavage; inhibition, % at 6.95 µM; hit rate 0.83% among 370,000;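 active means inhibition above the mean of compounds lying between control limits plus 3 SD, set per campaign, cut at about 8.5% in these data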;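 further: 0% = DMSO-only wells as the low control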
Target sequence (P78536 215-824 limits assumed): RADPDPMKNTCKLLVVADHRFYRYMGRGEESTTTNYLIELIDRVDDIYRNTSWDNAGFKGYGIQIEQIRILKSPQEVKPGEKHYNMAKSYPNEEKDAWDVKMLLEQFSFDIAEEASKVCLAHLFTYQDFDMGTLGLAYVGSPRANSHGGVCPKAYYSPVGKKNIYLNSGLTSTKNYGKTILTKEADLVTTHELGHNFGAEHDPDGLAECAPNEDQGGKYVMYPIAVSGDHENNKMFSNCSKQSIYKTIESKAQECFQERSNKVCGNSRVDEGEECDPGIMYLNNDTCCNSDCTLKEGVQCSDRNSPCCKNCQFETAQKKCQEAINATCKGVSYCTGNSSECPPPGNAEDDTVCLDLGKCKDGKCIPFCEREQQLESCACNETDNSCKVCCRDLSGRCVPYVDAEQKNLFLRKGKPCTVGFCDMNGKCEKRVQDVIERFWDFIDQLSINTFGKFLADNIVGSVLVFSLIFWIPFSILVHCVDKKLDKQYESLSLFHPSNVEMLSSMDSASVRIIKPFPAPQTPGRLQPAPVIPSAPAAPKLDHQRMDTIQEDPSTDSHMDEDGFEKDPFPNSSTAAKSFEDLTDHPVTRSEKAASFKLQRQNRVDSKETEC
PLC-gamma1 inh = blocks human PLC-gamma1 enzyme activity; P19174; AID 720700; purified PLC-gamma1, fluorogenic substrate, fluorescence; hit rate 0.84% among 370,000; inhibition, % at 12.2 µM; in the data active means inhibition above about 9.5%
ADAM10 inh = ADAM10 inhibition, QFRET primary screen. inhibition, % at 7 µM. hit rate 0.62% among 370,000. recombinant ADAM10, EDANS/DABCYL FRET peptide cleavage, 3 h. O14672;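 active means inhibition above a per-campaign cutoff equal to the mean of compounds falling between control-based bounds plus 3 SD, cut at about 20% in these data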;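 further: 0% = DMSO wells while the 100% control is not disclosed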
ADAM10 confirm = human ADAM10 inhibition, confirmation; shares compounds with ADAM10 inh; ADAM10 QFRET peptide cleavage, EDANS fluorescence; inhibition, % at 6.95 µM; hit rate 1% among 2,100;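 active means inhibition above about 20% chosen separately for each screening run, limit read from the data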;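 further: 0% = DMSO wells and 100% = marimastat wells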
ADAM17 ctr = inhibits human ADAM17 in ADAM10 exosite counter-screen; shares compounds with ADAM10 inh; ADAM17 QFRET peptide cleavage, EDANS fluorescence; inhibition, % at 6.95 µM; hit rate 0.5% among 2,100; AID 743214;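 active means mean triplicate inhibition above the solvent-only control wells' mean plus 3 SD, cut at about 12% in these data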;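 further: 0% = DMSO wells and 100% = marimastat wells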
ADAM10 counter = ADAM10 inhibition, counter-screen for ADAM17 exosite hits; shares compounds with ADAM17 inh; recombinant ADAM10, EDANS/DABCYL FRET peptide cleavage, 3 h; inhibition, % at 6.95 µM; hit rate 47% among 2,900;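 active means mean inhibition over the triplicate runs exceeds the activity threshold set in the earlier primary screen, cut at about 20% in these data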;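 further: 0% = DMSO wells and 100% = marimastat wells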
ADAM17 confirm = confirmation of inhibitors of human ADAM17 | shares compounds with ADAM17 inh | recombinant ADAM17, EDANS/DABCYL QFRET peptide cleavage | inhibition, % at 6.95 µM | hit rate 65% among 2,900 | AID 743257;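 active means mean inhibition across replicates above the hit cutoff set in the primary screen, cut at about 8.5% in these data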;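 further: 0% = DMSO wells and 100% = marimastat wells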
* marks the source's active call; other numbers are inactive results; . = no result shown. In the library only some 2.3% were active in any assay of this set; here they are far more common.

SMILES	TbMetRS inhib	PLCb3 inh	ADAM17 inh	PLC-gamma1 inh	ADAM10 inh	ADAM10 confirm	ADAM17 ctr	ADAM10 counter	ADAM17 confirm
Cc1ccc(C)c(C(=O)Nc2nc3ccccc3[nH]2)c1	-0.1	-2.5	1.0	2.0	3.4	.	.	.	.
O=C1OCCN1C(=O)[C@H]1[C@H](c2ccc([N+](=O)[O-])cc2)C(c2ccc(F)cc2)=NN1c1ccccc1	0.4	-7.1	9.0*	-2.7	21.1*	4.5	2.6	36.0*	17.5*
O=C(Nc1nccs1)[C@@H]1CCCN1C(=O)c1cccs1	-0.6	1.1	1.1	2.2	3.5	.	.	.	.
CCOC(=O)N1CCN(C(=O)C[C@@H]2C[C@]3(C(=O)OCC)CCC4=C3N(CCC4)C2=O)CC1	.	-1.3	-8.2	-0.1	-3.5	.	.	.	.
COCCNC(=O)C1(C)CCCN(CCS(=O)(=O)c2ccc(C)cc2)C1 (configuration not stated)	-0.1	-0.3	-1.2	0.8	1.1	.	.	.	.
CCc1cc(Cn2nc(-c3ccccc3)cc2C(=O)NCc2ccc(C)cc2)on1	-0.1	-0.8	9.1*	-0.1	28.9*	7.9	3.5	24.1*	13.1*
Cc1ccc(Nc2nnc(SCC(=O)c3ccc(Br)s3)s2)c(C)c1	0.1	1.9	8.7*	1.3	24.1*	4.8	2.2	13.5	9.9*
Cc1ccc(-n2c(SCC(=O)Nc3cccc(S(N)(=O)=O)c3)nc3ccccc32)cc1	-0.7	0.7	11.9*	-19.9	20.0*	11.4	3.8	26.5*	14.2*
CCN(c1ccc(NS(=O)(=O)c2cc(Cl)ccc2Cl)cc1)C(C)C	-0.1	-5.5	11.2*	-1.2	24.2*	2.5	0.8	13.3	10.0*
O=[N+]([O-])c1cc(S(=O)(=O)C(F)(F)F)ccc1N1CCN(c2ccccc2)CC1	0.1	3.0	6.3	3.7	9.6	.	.	.	.
COc1ccc(NC(=O)Cn2c(=O)c(C)nc3ccccc32)cc1Cl	-0.4	-7.5	-3.9	0.8	-0.3	.	.	.	.
Cc1ccc(S(=O)(=O)N2CCC(=O)N([C@H](COC(=O)Nc3ccccc3)Cc3ccccc3)CC2)cc1	-0.3	2.7	8.9*	3.1	19.9*	2.8	1.2	19.0	13.0*
COc1ccc(OC)c(-c2nnc3n2N=C(c2ccc(OC)c(OC4CCCC4)c2)CS3)c1	-0.7	-5.6	16.9*	3.8	31.1*	5.3	1.3	7.8	8.0
O=S(=O)(NCC(Nc1ccc(Cl)cc1)c1ccccc1)c1ccccc1 (configuration not stated)	0.1	10.0	26.2*	9.4	53.0*	10.5	3.4	45.9*	22.2*
CC(C)C[C@@H](CCCc1ccccc1)CCC(=O)N(c1ccccc1)c1ccccc1	.	1.6	-3.5	-1.6	-13.9	.	.	.	.
O=C(CSc1nc2ccccc2s1)NNC(=S)Nc1ccc(Br)cc1	0.0	-10.0	12.7*	1.4	21.1*	2.7	0.8	11.7	6.6
COC(=O)c1cc(-c2ccc(Cl)s2)c(=O)n2c1CCC2	.	-96.4	-98.8	-80.0	-416.6	.	.	.	.
Cc1nn(CCc2nn[nH]n2)c2nc(-c3ccc(C4CCCCC4)cc3)cc(C(F)(F)F)c12	-0.6	-27.0	-19.6	-13.6	-38.2	.	.	.	.
NNC(=O)c1csc(-c2ncc(C(F)(F)F)cc2Cl)n1	0.1	-4.4	-3.4	-1.3	-2.3	.	.	.	.
COc1ccc(N(CC(=O)Nc2ccc(F)cc2)S(=O)(=O)c2ccccc2[N+](=O)[O-])c(OC)c1	-0.1	2.4	11.2*	9.2	24.8*	1.8	0.8	32.1*	14.1*
O=c1[nH]c(=S)[nH]c2c1C(c1cccc(C(F)(F)F)c1)OC(CCc1ccccc1)C2 (configuration not stated)	-0.2	8.5	14.4*	5.1	26.7*	5.9	2.2	29.7*	16.4*
Cc1ccc(S(=O)(=O)Nc2ccc(NC(=O)Nc3cccc(C(F)(F)F)c3)cc2)cc1	1.3	8.6	21.8*	8.9	41.3*	9.1	2.8	42.6*	18.6*
O=C(CSc1nc2ccccc2o1)Nc1ccccc1N1CCOCC1	-1.0	-3.7	-2.3	2.4	6.2	.	.	.	.
COc1ccc(NC(=O)c2cc(-c3cc(Cl)ccc3OC)n[nH]2)c(C)c1	-0.1	-2.9	1.2	2.5	-2.3	.	.	.	.
COCc1cc(N2CCNC[C@H]2C)ccc1N1C[C@@H](C)O[C@@H](C)C1	.	0.4	-4.3	-0.8	-11.2	.	.	.	.
SMILES	TbMetRS inhib	PLCb3 inh	ADAM17 inh	PLC-gamma1 inh	ADAM10 inh	ADAM10 confirm	ADAM17 ctr	ADAM10 counter	ADAM17 confirm
O=C(Nc1nc2ccc(F)cc2s1)C1CCN(S(=O)(=O)c2cc([N+](=O)[O-])ccc2Cl)CC1	0.1	-0.1	8.8*	0.3	21.2*	4.9	2.0	15.0	12.6*
O=C(Oc1ccc(/C=N/NC(=O)c2ccccc2F)cc1)c1ccccc1	0.1	-2.4	-5.5	5.5	-2.0	.	.	.	.
Cc1cc(C)c2c(=O)[nH]c(SCc3ccc([N+](=O)[O-])cc3)nc2n1	0.0	2.9	-1.4	-2.5	0.0	.	.	.	.
COc1ccc(C(=O)NC(=S)Nc2ccc(Cc3ccncc3)cc2)cc1	0.2	4.3	9.0*	2.2	35.6*	3.3	0.7	23.0*	11.5*
O=c1cc(-c2ccccc2)oc2cc(O)c(O)c(O)c12	0.6	-9.5	1.1	-5.2	-1.7	.	.	.	.
CCOc1cc(C(c2c(C)[nH][nH]c2=O)c2c(C)[nH][nH]c2=O)ccc1OC(=O)c1cccc([N+](=O)[O-])c1	0.4	6.2	23.5*	7.8	27.3*	4.1	0.9	11.7	7.0
C=CCC[C@@H](Cc1ccc(F)cc1)C(=O)OC[C@@H](Cc1c[nH]c2ccccc12)NC(=O)[C@@H](CC=C)CC(=O)NCCO	-0.2	6.1	16.6*	4.0	27.6*	2.8	0.0	28.7*	14.8*
Cc1ccc(C)c(OCCC(=O)OCC(=O)Nc2cc(S(=O)(=O)N3CCCCC3)ccc2C)c1	-0.3	-2.8	10.6*	1.2	25.3*	6.3	2.1	45.5*	20.7*

Source: PubChem BioAssay (The Scripps Research Institute Molecular Screening Center)
